Experimental findings from ChEMBL document CHEMBL4184212, “Design, synthesis and evaluation against Chikungunya virus of novel small-molecule antiviral agents” (Bioorg Med Chem, 2018) are described below.

Data set [1] is described as follows: Cytotoxicity against African green monkey Vero cells assessed as decrease in cell viability after 5 days by MTS/PMS method. The data set is classed as cell-based. To be noted: chlorocebus sabaeus. In outline:
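Uninfected Vero cells in MEM Rega-3 with 2% FBS were treated with compound alongside the antiviral assay. Metabolic activity was read by MTS/PMS, and wells were checked microscopically for morphology changes. CC50 is the concentration reducing metabolic activity by 50%, found by logarithmic interpolation. Values are the mean of ≥3 independent experiments.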

The subject of another data set is Chikungunya virus. Put plainly: Antiviral activity against Chikungunya virus Indian Ocean 889 infected in African green monkey Vero cells assessed as inhibition of virus-induced cytopathic effect after 5 days by MTS/PMS method. The data set is classed as functional, organism-based. The note with it: Indian Ocean 889, Vero, 120 h.
Data set [2] in a line: Selectivity index, ratio of CC50 for African green monkey Vero cells to EC50 for Chikungunya virus Indian Ocean 889 infected in African green monkey Vero cells. Type of data set: toxicity. To be noted: read-out: Ratio CC50/EC50.

The structures appear in SMILES notation. Where only a bound is given, the exact number is not on record here.

For `CCOc1ccc(/C=N/NC(=O)/C=C/c2ccc(C)cc2)cc1OCC`, in data set [1], the CC50 (usually the concentration that lowers cell viability or growth by half) at 120 h is above 284 µM. Besides, in the data set with Chikungunya virus, the EC50 (as a rule, the concentration that produces a half-maximal response) was 113 µM and the EC90 – broadly, the point of the concentration-response curve where the effect stands at 90% – was above 284 µM. The selectivity ratio in data set [2] is above 2.5.
With `CC(C)(C)c1ccc(/C=C/C(=O)N/N=C/c2ccc(O)cc2)cc1`, the CC50 at 120 h in data set [1] stood at 7.3 µM.
Consider `CC(C)(C)c1ccc(/C=C/C(=O)N/N=C/c2ccccc2)cc1`, for which, in data set [1], the CC50 at 120 h was found to be 22.1 µM. In the data set on Chikungunya virus, the EC50 came to 5.8 µM and the EC90 turned out to be 87.5 µM. In addition, in data set [2], the selectivity ratio turned out to be 3.8.
The corresponding values for `COc1ccc(/C(C)=N/NC(=O)[C@@H]2C[C@H]2c2ccccc2)cc1` are 72 µM, 5.6 µM, 12 µM and 13.
As for `CCN(CC)CCCC(C)Nc1ccnc2cc(Cl)ccc12` (centres undefined) [CHLOROQUINE], in data set [1], the CC50 at 120 h worked out at 89 µM. The EC90 in the data set with Chikungunya virus was found to be 21 µM.
In the case of `COc1ccc(/C(C)=N/NC(=O)/C=C/c2ccc(C(C)(C)C)cc2)cc1OC`, in the data set on Chikungunya virus, the EC50 is above 263 µM and the EC90 was above 263 µM.
Turning to `C/C(=N\NC(=O)/C=C/c1ccccc1)c1ccc(C2CCCCC2)cc1`, in the data set with Chikungunya virus, the EC50 is above 289 µM and the EC90 is above 289 µM.
`O=C(CCc1ccccc1)N/N=C/c1ccc(O)cc1`: in the data set with Chikungunya virus, the EC50 was above 373 µM and the 90% effect concentration (EC90) is above 373 µM.
For the compound `Cc1ccc(/C=N/NC(=O)[C@@H]2C[C@H]2c2ccc(C(C)(C)C)cc2)cc1`, in the data set with Chikungunya virus, the concentration for a half-maximal effect (EC50) is 6.6 µM.
`C/C(=N\NC(=O)[C@@H]1C[C@H]1c1ccccc1)c1ccc(C2CCCCC2)cc1`: the CC50 at 120 h in data set [1] came to 101 µM. Also, in the data set on Chikungunya virus, the EC50 turned out to be 32 µM and the EC90 was 44 µM. In addition, the selectivity ratio in data set [2] stood at 3.1.
Regarding `CCOc1ccc(/C=N/NC(=O)CCc2ccccc2)cc1OCC`, in the data set with Chikungunya virus, the EC50 is above 294 µM and the EC90 is above 294 µM.
Consider `CC(C)(C)c1ccc(CCC(=O)N/N=C/c2ccc(O)cc2)cc1`, for which the EC50 with Chikungunya virus was found to be 36.4 µM.
Consider `CC(C)(C)c1ccc(/C=C/C(=O)N/N=C/c2ccc([N+](=O)[O-])cc2)cc1`, for which, in the data set with Chikungunya virus, the EC50 is above 285 µM and the EC90 is above 285 µM.
Take `O=C(/C=C/c1ccccc1)NCc1ccc(C(F)(F)F)cc1`: in the data set with Chikungunya virus, the EC50 was above 246 µM and the EC90 is above 246 µM.
As to `O=C(/C=C/c1ccccc1)NCc1ccc(-c2ccccc2)cc1`, in the data set on Chikungunya virus, the EC50 was above 319 µM and the EC90 was above 319 µM.
As for `CC(C)c1ccc(/C=N/NC(=O)/C=C/c2ccc(C(C)(C)C)cc2)cc1`, the cytotoxic concentration (CC50) at 120 h in data set [1] was found to be 7.4 µM. In addition, the EC50 in the data set with Chikungunya virus amounted to 2.1 µM. Moreover, in data set [2], the selectivity ratio was 3.5.
Consider `CC(C)(C)c1ccc(/C=C/C(=O)NCc2ccc(C(F)(F)F)cc2)cc1`, for which, in data set [1], the CC50 at 120 h amounted to 115 µM. In the data set on Chikungunya virus, the EC50 is 125 µM and the EC90 worked out at 47.9 µM. Also, the selectivity ratio in data set [2] came to 0.9.
For `CC(C)(C)c1ccc(/C=C/C(=O)NCc2ccc(-c3ccccc3)cc2)cc1`, the CC50 at 120 h in data set [1] came to 4.3 µM. In addition, in the data set with Chikungunya virus, the EC50 amounted to 2.9 µM and the EC90 was above 271 µM.
`CC(C)(C)c1ccc([C@@H]2C[C@H]2C(=O)N/N=C/c2ccc(C(F)(F)F)cc2)cc1`: the CC50 at 120 h in data set [1] was found to be 30 µM. Also, in the data set on Chikungunya virus, the EC50 is 14 µM and the concentration for an effect of 90% (EC90) is 19 µM. In addition, the selectivity ratio in data set [2] was determined as 2.1.
Turning to `COc1ccc(/C=N/NC(=O)/C=C/c2ccc(C(C)(C)C)cc2)cc1`, the CC50 at 120 h in data set [1] came to 117 µM. In the data set on Chikungunya virus, the EC50 amounted to 5.9 µM and the EC90 stood at 38.8 µM. The selectivity ratio in data set [2] is 19.8.
For `O=C(CCc1ccccc1)N/N=C/c1ccc(C2CCCCC2)cc1`, in the data set with Chikungunya virus, the EC50 was above 96 µM and the 90% effect concentration (EC90) is above 96 µM.
As for `O=C(N/N=C/c1ccc(O)cc1)[C@@H]1C[C@H]1c1ccccc1`, in data set [1], the CC50 at 120 h came out at 15 µM. Further, in the data set with Chikungunya virus, the EC50 turned out to be 6.4 µM and the EC90 was 8.7 µM. For the same compound, the selectivity ratio in data set [2] worked out at 2.3.
Take `C/C(=N\NC(=O)/C=C/c1ccc(C(C)(C)C)cc1)c1ccc(-c2ccccc2)cc1`: in the data set on Chikungunya virus, the EC50 was above 252 µM and the EC90 is above 252 µM.
Take `CC(C)(C)c1ccc(/C=C/C(=O)N/N=C/c2ccc(C(C)(C)C)cc2)cc1`: in the data set on Chikungunya virus, the EC50 is above 276 µM and the EC90 was above 276 µM.
Turning to `C/C(=N\NC(=O)/C=C/c1ccc(C(C)(C)C)cc1)c1ccc(C2CCCCC2)cc1`, in the data set with Chikungunya virus, the EC50 was above 248 µM and the EC90 is above 248 µM.
For the compound `Cc1ccc(/C=N/NC(=O)CCc2ccc(C(C)(C)C)cc2)cc1`, in the data set with Chikungunya virus, the EC50 is above 100 µM and the EC90 is above 100 µM.
`C/C(=N\NC(=O)CCc1ccc(C(C)(C)C)cc1)c1ccc(C2CCCCC2)cc1`: in the data set with Chikungunya virus, the EC50 was above 82.4 µM and the EC90 was above 82.4 µM.
As to `C/C(=N\NC(=O)/C=C/c1ccc(C(C)(C)C)cc1)c1cnccn1`, the CC50 at 120 h in data set [1] was above 310 µM. Further, in the data set on Chikungunya virus, the EC50 stood at 103 µM and the EC90 worked out at 122 µM. Also, the selectivity ratio in data set [2] was found to be 1.2.
Regarding `CCOc1ccc(/C=N/NC(=O)/C=C/c2ccc(C(C)(C)C)cc2)cc1OCC`, in data set [1], the CC50 at 120 h was 101 µM. The 90% effect concentration (EC90) in the data set on Chikungunya virus worked out at 11 µM. For the same compound, the selectivity ratio in data set [2] is 32.
Regarding `CCOc1ccc(/C=N/NC(=O)[C@@H]2C[C@H]2c2ccc(C(C)(C)C)cc2)cc1OCC`, the CC50 at 120 h in data set [1] came to 72 µM. Besides, in the data set with Chikungunya virus, the concentration giving a half-maximal response (EC50) came to 5 µM and the EC90 was 6.4 µM. Also, the selectivity ratio in data set [2] worked out at 14.
Regarding `Cc1ccc(/C=C/C(=O)N/N=C/c2ccc(C)cc2)cc1`, in the data set on Chikungunya virus, the EC50 is above 359 µM and the EC90 was above 359 µM.
As for `CCOc1ccc(/C=N/NC(=O)CCc2ccc(C(C)(C)C)cc2)cc1OCC`, in the data set on Chikungunya virus, the EC50 is above 11 µM and the EC90 is above 11 µM.
Regarding `CC(C)(C)c1ccc(/C=C/C(=O)N/N=C/c2ccc(-c3ccccc3)cc2)cc1`, the CC50 at 120 h in data set [1] is 20.1 µM.
Regarding `Cc1ccc(/C=N/NC(=O)/C=C/c2ccccc2)cc1`, the CC50 at 120 h in data set [1] came out at 84.4 µM. Further, in the data set with Chikungunya virus, the EC50 is 93.3 µM and the EC90 was above 284 µM. Further, the selectivity ratio in data set [2] is 0.9.
Consider `CC(C)(C)c1ccc([C@@H]2C[C@H]2C(=O)N/N=C/c2ccc(O)cc2)cc1`, for which, in the data set on Chikungunya virus, the EC50 turned out to be 2.7 µM and the EC90 was 3.8 µM.
With `Cc1ccc(/C=N/NC(=O)/C=C/c2ccc(C(C)(C)C)cc2)cc1`, the CC50 at 120 h in data set [1] stood at 124 µM. In the data set on Chikungunya virus, the EC50 is 5.8 µM and the EC90 is 10 µM. Also, the selectivity ratio in data set [2] is 21.4.
As to `Cc1ccc(/C=N/NC(=O)CCc2ccccc2)cc1`, in the data set with Chikungunya virus, the EC50 is above 375 µM and the EC90 is above 375 µM.
Take `C/C(=N\NC(=O)/C=C/c1ccc(C(C)(C)C)cc1)c1ccc(Cl)cc1`: in the data set on Chikungunya virus, the EC50 is above 282 µM and the EC90 was above 282 µM.
